Assay results: article PMC6981294 (Molecular cell, 2019)
Ends that are not written are not given here.

T1: PPP4R3A EVH1 domain (Homo sapiens, UniProt Q6IN85)
T1 sequence (Q6IN85 2-117): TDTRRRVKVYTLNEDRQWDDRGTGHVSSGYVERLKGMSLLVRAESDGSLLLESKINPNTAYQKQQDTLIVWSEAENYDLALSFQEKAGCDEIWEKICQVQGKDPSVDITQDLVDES

T2: CDC25A full length, recombinant (human, UniProt P30304 1-524)
T2 sequence (looked up): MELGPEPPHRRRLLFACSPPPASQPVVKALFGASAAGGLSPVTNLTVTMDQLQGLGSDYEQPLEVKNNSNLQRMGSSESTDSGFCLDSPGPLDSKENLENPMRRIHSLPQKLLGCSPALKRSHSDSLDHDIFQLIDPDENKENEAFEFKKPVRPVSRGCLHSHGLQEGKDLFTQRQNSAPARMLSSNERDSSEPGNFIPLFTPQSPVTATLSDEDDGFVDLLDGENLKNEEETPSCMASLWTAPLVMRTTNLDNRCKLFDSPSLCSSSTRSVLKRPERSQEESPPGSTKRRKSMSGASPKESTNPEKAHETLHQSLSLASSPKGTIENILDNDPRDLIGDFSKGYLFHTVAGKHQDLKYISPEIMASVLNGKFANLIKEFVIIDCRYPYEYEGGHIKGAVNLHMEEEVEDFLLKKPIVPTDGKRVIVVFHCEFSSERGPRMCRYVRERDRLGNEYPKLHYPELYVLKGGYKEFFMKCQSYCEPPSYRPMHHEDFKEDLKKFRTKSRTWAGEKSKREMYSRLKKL

T3: GST-WAPL 375-625 (human, UniProt Q7Z5K2 375-625)
T3 sequence (looked up): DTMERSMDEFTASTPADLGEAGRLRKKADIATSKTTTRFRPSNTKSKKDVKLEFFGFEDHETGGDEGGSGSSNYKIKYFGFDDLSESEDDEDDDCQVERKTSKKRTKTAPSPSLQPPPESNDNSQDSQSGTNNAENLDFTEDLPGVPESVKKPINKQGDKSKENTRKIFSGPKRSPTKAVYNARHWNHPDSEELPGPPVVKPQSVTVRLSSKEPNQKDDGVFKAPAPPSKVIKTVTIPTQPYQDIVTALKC

B1: EVH1 domain of PPP4R3A (amino acids 2-117) (domain or fragment, human, UniProt Q6IN85 2-117, looked up)
chain: TDTRRRVKVYTLNEDRQWDDRGTGHVSSGYVERLKGMSLLVRAESDGSLLLESKINPNTAYQKQQDTLIVWSEAENYDLALSFQEKAGCDEIWEKICQVQGKDPSVDITQDLVDES

Key:
[1] = target: T1, PPP4R3A EVH1 domain; assay: ITC of peptides with the EVH1 domain from PPP4R3A; assay type: binding
Method in brief: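 Peptide in syringe, titrated at 25 °C into cell holding EVH1 domain: one 0.4 μl injection, then 19 × 2 μl at 150 s spacing, stirring 750 rpm. Peptide-into-buffer controls run. Heats normalised per mole injectant, fitted to single-site model.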

[2] = target: B1; assay: ITC
[3] = target: T2, CDC25A full length, recombinant; assay: ITC
[4] = target: T3, GST-WAPL 375-625; assay: ITC

Row | Kd [1] [µM] | Kd [2] [µM] | Molecule | also measured
1 | 1.49 |  | DPDTELMPPPAPKRPHPL [MCE1-P5A] | 
2 | 85.6 |  | DPDTELAPPPPPKRPHPL [MCE1-M1A] | 
3 | 119 |  | DPDTELMPPAPPKRPHPL [MCE1-P4A] | 
4 | 1.4 |  | DPDTELMPPPPAKRPHPL [MCE1-P6A] | 
5 | 3.78 |  | DPDTEAMPPPPPKRPHPL [MCE1-L(-1)A] | 
6 | 7.58 |  | DPDTELMPAPPPKRPHPL [MCE1-P3A] | 
7 |  | 7.93 | DPDTELMAPPPPKRPHPL [MCE1 peptide MCE1-P2A] | 
8 |  |  | B1 | binding result [3]: binds; binding result [4]: binds
9 |  | 0.98 | DPDTELMPPPPPKRPHPL [MCE1 MxPP motif peptide] | 
10 |  | 53 | PFTFKVAAPPPS [model peptide P4: Ala] | 
11 |  | 53 | PFTAKVPAPPPS [model peptide P1: Ala] | 
